{"data": "Published values pooled from the literature", "SLC6A2": "Sodium-dependent noradrenaline transporter (SLC6A2, Homo sapiens, UniProt P23975)", "CASK": "Peripheral plasma membrane protein CASK (CASK, Homo sapiens, UniProt O14936)", "MPO": "Myeloperoxidase (MPO, Homo sapiens, UniProt P05164)", "note": "Lines come from different studies, so protocols differ."}
{"Compound": "CNc1nc(C#Cc2ccc(Cl)s2)nc2c1ncn2[C@H]1[C@H](O)[C@H](O)[C@]2(CC#N)C[C@H]12", "target": "SLC6A2", "assay": "transporter uptake, inhibitor, radiometric", "test system": "HEK293", "conditions": "10 µM", "endpoint": "inhibition", "value": "16%"}
{"Compound": "CC(=O)N[C@H](CCCNC(=N)N)C(=O)N[C@H]1CSSC[C@@H](C(N)=O)NC(=O)[C@H](Cc2c[nH]c3ccccc23)NC(=O)[C@H](CCCNC(=N)N)NC(=O)[C@@H](Cc2ccccc2)NC(=O)[C@H](Cc2c[nH]cn2)NC(=O)[C@H](CCC(=O)O)NC1=O", "target": "Melanocortin receptor 4 (MC4R, Homo sapiens, UniProt P32245)", "assay": "cAMP, agonist", "test system": "CHO-K1", "endpoint": "Emax", "value": "100%"}
{"Compound": "C1=C/COCc2cc(ccc2OCCN2CCCC2)Nc2nccc(n2)-c2cccc(c2)COC/1", "target": "CASK", "assay": "binding", "conditions": "0.1 µM", "endpoint": "remaining binding", "value": "81%"}
{"Compound": "CC(C)[C@@H](CN1CCc2ccccc2C1)NC(=O)c1cccc(-c2ccccc2)c1", "target": "Kappa-type opioid receptor (Oprk1, Mus musculus, UniProt P33534)", "assay": "ligand displacement, radioligand", "conditions": "10 µM", "endpoint": "inhibition", "value": "66%"}
{"Compound": "NC/C(=C\\F)COc1cccc(Cn2c(=S)[nH]c(=O)c3[nH]cnc32)c1", "target": "MPO", "assay": "enzyme activity, inhibitor, fluorescence", "conditions": "1.4 nM", "endpoint": "inhibition", "value": "17.2%"}
{"Compound": "CCCCC(=O)Nc1ccc(-c2ccc3ncn(CCC)c(=O)c3c2)cn1", "target": "CASK", "assay": "binding, competition with immobilised ligand", "conditions": "0.5 µM", "endpoint": "remaining binding", "value": "100%"}
{"Compound": "CSc1nc(NCCC2CC2)c2ncn([C@H]3[C@H](O)[C@H](O)[C@@H]4C[C@@H]43)c2n1", "target": "SLC6A2", "assay": "ligand displacement, radioligand", "conditions": "10 µM", "endpoint": "inhibition", "value": "5%"}
{"Compound": "COc1ccc(Cl)cc1-c1cc(=O)[nH]c(=S)n1CC(N)=O", "target": "MPO", "assay": "enzyme activity, inhibitor, fluorescence", "conditions": "0.5556 µM", "endpoint": "inhibition", "value": "87.6%"}
{"Compound": "CNC(=O)[C@@]12C[C@@H]1[C@@H](n1cnc3c(Nc4ccccc4)nc(C#Cc4ccc(Cl)s4)nc31)[C@H](O)[C@@H]2O", "target": "SLC6A2", "assay": "ligand displacement, radioligand", "conditions": "10 µM", "endpoint": "inhibition", "value": "77%"}
{"Compound": "CC(C)OCCn1c(=S)[nH]c(=O)c2[nH]ccc21", "target": "MPO", "assay": "enzyme activity, inhibitor", "conditions": "0.68 µM", "endpoint": "remaining activity", "value": "27.6%"}
{"Compound": "Cc1cc(O)c(-c2ccc([C@@H](C)CN(C)C)cc2)c2c1[nH]c(=O)c1sccc12", "target": "Extracellular serine/threonine protein kinase FAM20C (FAM20C, Homo sapiens, UniProt Q8IXL6)", "assay": "cell-free assay, inhibitor", "conditions": "0.1 µM, lysate", "endpoint": "inhibition", "value": "-0.829%"}
{"Compound": "CCOC(=O)[C@@]12C[C@@H]1[C@@H](n1cnc3c(NCCCCc4ccccc4)nc(C#Cc4ccc(Cl)s4)nc31)[C@H](O)[C@@H]2O", "target": "SLC6A2", "assay": "ligand displacement, radioligand", "conditions": "10 µM", "endpoint": "inhibition", "value": "3%"}
{"Compound": "COc1ccc2oc(-c3ccc4nc(N)oc4c3)c/c(=N\\c3ccccc3NC(=O)CCN)c2c1", "target": "Fibroblast growth factor receptor 1 (FGFR1, Homo sapiens, UniProt P11362)", "assay": "binding", "conditions": "1 µM", "endpoint": "remaining binding", "value": "94%"}
